# Compounds with a hit are over-represented: about 6.5% of the library has one in this group of screens.
# Ecoli tolC – E. coli tolC mutant growth inhibition | E. coli BW25113 tolC mutant growth, OD615 | growth inhibition, % at 10 µM (by protocol) | actives 2.2% (n = 65,000) | AID 573;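 active = growth inhibition at or above a cutoff equal to the mean over every tested compound plus 3 SD, cut at about 60% in these data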;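 also: growth measured after 20 h incubation at 37 °C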
#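 Test system – E. coli BW25113 ΔtolC::kan, tolC deletion mutant strain · Detection – OD at 615 nm · Buffer or medium – LB with kanamycin 50 µg/mL · Times – 20 h compound exposure of bacteria at 37 °C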
# Ecoli WT expand – E. coli BW25113 growth inhibition, expanded screen; growth inhibition, % at 100 µM; AID 710; OD600 absorbance; actives 0.15% (n = 98,000);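 active = growth inhibition above about 50% at one test dose, limit read from the data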;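 also: growth measured after 20 h incubation at 37 °C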
# Calb biofilm kill – kills Candida albicans biofilms. AID 834. C. albicans biofilm + clotrimazole, Alamar Blue. actives 0.14% (n = 85,000). inhibition, % at 6 µM;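 active = inhibition above 20%; inactive = inhibition below 20%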;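 also: preformed 24 hr biofilms exposed to compound for 48 hr; 0% = biofilm without compound and 100% = blank killed by clotrimazole plus chlorhexidine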
# PTK2B oligo ant – antagonists of human Pyk2 oligomerization; Q293 cells, Pyk2 FERM NanoBiT luminescence; hits give low values; actives 0.83% (n = 99,000); Q14289; z-score (the deposit names both 25 µM and 10 µM);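 active = Z-score of -3 or lower, scaled per plate to the spread of control and sample wells; inactive = z-score above -3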;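 also: negative z-score means lost luminescence so less FERM oligomerization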
# PostGolgi ctrl – inhibits growth of the yeast control strain; actives 5% (n = 98,000); inhibition, % at 10 µM; AID 738; efflux-deficient yeast background strain, growth absorbance A615, 16 h
# PostGolgi yeast – growth inhibition of a yeast mutant, post-Golgi transport screen; post-Golgi transport phenotypic cell assay; inhibition, % at 10 µM; actives 0.9% (n = 98,000); AID 739;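 also: yeast cells grown in 1536-well plates; yeast grown about 18 h at 30C before absorbance read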
# Numbers without * were called inactive; . = not tested or not shown. Rule as the data show it, unless noted: active = inhibition above about 30%; inactive = the rest.
SMILES,Ecoli tolC,Ecoli WT expand,Calb biofilm kill,PTK2B oligo ant,PostGolgi ctrl,PostGolgi yeast
CCN1CCCC1CNC(=O)Cn1cccc1C(=O)c1ccccc1 (stereo not drawn),-10,3,4,-0.77,5,-5
O=C(NC1CCCCCCC1)c1ccccc1O,83*,12,4,-0.36,8,6
COc1ccc(N2CCN(C(c3cc(OC)ccc3OC)c3nnnn3Cc3ccco3)CC2)cc1 (stereo not drawn),9,-13,.,-3.2*,12,-6
O=C(NCc1ccc2c(c1)OCO2)c1ccc(-n2cnnn2)cc1,-20,9,8,1,1,41*
CCCC(=O)N1CCN(c2ccc(NC(=S)NC(=O)CC)cc2)CC1,.,-5,.,0.59,-5,-9
CC(C)C(NC(=O)CN1C(=O)c2ccccc2S1(=O)=O)C(C)C,3,2,3,.,31*,-2
O=C(OCn1ncc(Cl)c(Cl)c1=O)c1ccc(F)cc1,.,-2,.,.,19,33*
CCn1c(SCC(=O)O)nnc1C1CCCCC1,-14,-5,4,0.63,31*,12
Cc1noc(C)c1COc1ccc(C(=O)OCC(=O)NC23CC4CC(CC(C4)C2)C3)cc1,.,0,8,0.56,37*,-6
COc1ccc(-n2ncc(S(=O)(=O)c3ccccc3)c2-c2ccc(Cl)cc2)cc1,.,-10,.,-3.3*,19,15
COc1ccc(C2(CNC(=O)/C=C\c3ccco3)CCCC2)cc1OC,.,4,.,0.58,7,-7
O=C(N/N=C1/C(=O)c2cccc3cccc1c23)c1ccc(Cl)cc1,.,-5,.,-0.01,11,37*
O=P(OC1CCCCC1)(OC1CCCCC1)C(O)c1c(Cl)cccc1Cl (stereo not drawn),.,-3,2,-1,36*,-3
CCOC(=O)C1CCN(Cc2cnc(Oc3ccc(C(C)(C)C)cc3)s2)CC1,.,0,.,-0.19,17,5
CCOC(=O)C1CCN(C(=O)CN(c2ccc3c(c2)OCCO3)S(C)(=O)=O)CC1,.,4,0,1.2,12,-9
CC1=C(C(=O)Nc2cc(C)ccc2C)C(c2cccs2)NC(=S)N1 (stereo not drawn),.,2,.,1.8,1,-3
CCCC(=O)NC(=S)Nc1cccc(Cl)c1N1CCCCC1,.,2,.,0.36,16,-6
COc1ccc(Nc2nc(NCc3ccco3)nc(N/N=C/c3ccccc3)n2)cc1,.,-4,.,-3.2*,30,19
COc1ccc(CNC2CC(=O)N(C)C2=O)cc1 (stereo not drawn),-11,3,-2,-0.4,35*,11
COc1cnc(N(C)C)nc1Sc1ccc(Cl)cc1,.,3,8,0.47,7,-5
COc1ccc(OCCSc2nnc(C)n2-c2ccccc2)cc1,.,.,5,-0.08,.,.
COC(=O)c1cccc2c1-c1ccccc1/C2=N/O,19,-1,9,-1.5,47*,-9
CC1=C(C(=O)OCC(C)C)C(c2cc3c(cc2Br)OCO3)NC(=O)N1C (stereo not drawn),66*,6,9,-2,38*,-2
O=C(/C(=C/c1ccc(Cl)cc1)c1nc2ccccc2[nH]1)c1cccs1,.,-15,.,-0.47,101*,104*
CCN1CCN(S(=O)(=O)c2ccc3c(c2)OCCO3)CC1,.,-2,0,-0.15,3,-4
SMILES,Ecoli tolC,Ecoli WT expand,Calb biofilm kill,PTK2B oligo ant,PostGolgi ctrl,PostGolgi yeast
Cc1ccc(NC(=O)CSc2nnc(C3CCCCC3)n2N)cc1F,5,-1,-7,0.27,2,31*
O=C(NCCc1ccccc1)N1c2ccccc2Sc2ccccc21,.,-14,.,-1.2,22,-8
O=C(NCCO)c1ccccc1O,.,2,8,-0.22,5,23
CCc1nc2c(cnn2-c2ccc(Cl)cc2)c(=O)n1-c1ccc(OC)cc1,6,-11,2,0.86,49*,4
CCSC1=C(C#N)C(c2ccccc2Cl)CC(=O)N1 (stereo not drawn),2,4,.,-0.39,15,-2
CC1(C)CC(=O)C(C=NCCN2CCN(CCc3ccccc3)CC2)=C(O)C1,-4,-1,9,-0.41,6,8
COc1ccccc1Nc1nc(-c2cccs2)cs1,25,-7,8,1.4,52*,4
Cc1ccc(CN(Cc2cc3cc4c(cc3[nH]c2=O)OCCO4)Cc2nnnn2Cc2ccco2)cc1,.,-19,-2,1.8,-1,12
O=C(CSCc1ccc(Cl)cc1)N/N=C/c1ccc(Cl)cc1Cl,.,-18,.,0.08,3,0
Cc1ccc(NC(=O)Cn2cncc2-c2ccc([N+](=O)[O-])cc2)cc1C,.,-10,.,-0.33,33*,1
Cc1onc(-c2ccccc2Cl)c1C(=O)Nc1cccc2cccnc12,30,-6,3,-1.4,33*,0
COC(=O)c1ccc(CN(C)S(=O)(=O)c2ccc(C)cc2)o1,11,.,-5,0.04,.,.
Cc1occc1C(=O)NNC(=O)C(c1ccccc1)c1ccccc1,.,3,.,0.45,7,-2
COCCNC(=O)CSc1nc(-c2ccccc2)cs1,.,1,0,0.13,4,12
COc1cccc(OCC(=O)N(Cc2nc(-c3ccc(Cl)cc3)no2)C(C)C)c1,63*,-5,1,.,54*,10
COC(=O)c1ccc(CSc2nc3ccccc3o2)cc1,65*,7,4,1.8,0,-14
Cc1ccc(C)c(Cc2c(C)nc3c(C(=O)NCc4ccc5c(c4)OCO5)cnn3c2C)c1,.,-2,5,.,57*,4
C/C(=N/NS(=O)(=O)c1ccc(Br)cc1)c1ccc(NC(=O)c2ccc(C)o2)cc1,.,-4,.,0.45,41*,3
O=C(O)c1ccc2c(c1)N(Cc1cccc(F)c1)C(=O)CS2,10,7,4,.,-5,15
Cc1ccc(-c2nn3c(C)nnc3s2)cc1NC(=O)C(C)C,-15,1,12,.,-1,-10
CCCc1cc(-c2n[nH]c(=S)n2C(C)c2ccccc2)cs1 (stereo not drawn),.,6,.,-0.11,42*,-4
CC(=O)Oc1cc2c(cc1Cl)C1(CC(c3ccccc3Cl)O2)CC(C)(C)NC(=S)N1 (stereo not drawn),.,-6,5,-0.46,9,-10
COc1ccc(C(=O)Nc2cc(OC)nc(OC)n2)cc1,.,.,11,-1,.,.
S=C1SCN(Cc2ccccn2)CN1Cc1ccco1,21,71*,2,0.14,8,-1
O=C(Nc1cc(Cl)ccc1Cl)c1ccc(OC(=O)c2ccco2)cc1,.,-10,5,-0.49,6,5
CCN(CC)c1nc(=S)nc(NC(C)(C)C)[nH]1,.,12,.,-0.21,-1,-7
CC(=O)NC1C(c2nc3ccccc3s2)=C(c2ccccc2)C(=O)N1c1ccc(C)cc1 (stereo not drawn),.,-7,1,-2.1,14,64*

# Bioassay records deposited in PubChem by several laboratories.
